Data on twelve compounds can be found in ChEMBL document CHEMBL1806369, “Carbonic anhydrase I and II activation with mono- and dihalogenated histamine derivatives” (Bioorg Med Chem Lett, 2011).

The target of the first assay is Carbonic anhydrase 1 (Homo sapiens) (UniProt P00915). As to the kind of experiment: Activation of human cytosolic carbonic anhydrase 1 preincubated for 15 mins by stopped-flow CO2 hydration assay. In short, it runs like this: (§1)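 Initial velocity taken from at least six traces of the first 5–10% of reaction per activator, with uncatalyzed rates measured identically and subtracted. Activator stocks 10 mM in distilled-deionized water, diluted with water down to 0.1 nM. Enzyme and activator preincubated 15 min at room temperature before assay.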
Chain of Carbonic anhydrase 1 (Homo sapiens) (P00915 2-261 limits assumed): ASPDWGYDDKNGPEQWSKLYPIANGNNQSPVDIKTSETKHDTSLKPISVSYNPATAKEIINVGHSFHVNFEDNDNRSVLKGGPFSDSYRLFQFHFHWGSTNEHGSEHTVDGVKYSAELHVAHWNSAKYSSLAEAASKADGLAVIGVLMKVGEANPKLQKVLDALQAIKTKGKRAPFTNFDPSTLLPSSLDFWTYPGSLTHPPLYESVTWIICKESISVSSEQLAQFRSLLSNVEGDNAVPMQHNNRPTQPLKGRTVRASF
Consider `CC(C)(C)OC(=O)NCCc1nc(I)[nH]c1I`, for which the KA is 29.3 µM.
As for `NCCc1nc(I)[nH]c1I`, the KA worked out at 0.0009 µM.
`NCCc1nc(Cl)[nH]c1Cl` had a KA of 0.021 µM.
Take `CC(C)(C)OC(=O)NCCc1nc(Cl)[nH]c1Cl`: the KA was determined as 5.4 µM.
Compound `CC(C)(C)OC(=O)NCCc1nc[nH]c1Cl` had a KA of 16.5 µM.
The same measure, in the same setting: for `NCCc1nc[nH]c1Br` the value was 0.012 µM; for `NCCc1nc(Br)[nH]c1Br`, 0.015 µM; for `CC(C)(C)OC(=O)NCCc1nc[nH]c1I`, 12.1 µM.
The same measure, in the same setting: for `NCCc1nc[nH]c1I` the value was 0.0007 µM; for `CC(C)(C)OC(=O)NCCc1nc(Br)[nH]c1Br`, 7.1 µM.
For the compound `CC(C)(C)OC(=O)NCCc1nc[nH]c1Br`, the KA came out at 13.3 µM.
The compound `NCCc1nc[nH]c1Cl` had a KA of 0.018 µM.

A further assay has as its target Carbonic anhydrase 2 (Homo sapiens) (UniProt P00918). The experiment in a line: Activation of human cytosolic carbonic anhydrase 2 preincubated for 15 mins by stopped-flow CO2 hydration assay. In short, it runs like this: as §1
`CC(C)(C)OC(=O)NCCc1nc(I)[nH]c1I` returned a KA of 13.6 µM.
The compound `NCCc1nc(I)[nH]c1I` gave a KA of 0.065 µM.
`NCCc1nc(Cl)[nH]c1Cl` displayed a KA of 0.115 µM.
In the case of `CC(C)(C)OC(=O)NCCc1nc(Cl)[nH]c1Cl`, the KA turned out to be 50.2 µM.
For the compound `CC(C)(C)OC(=O)NCCc1nc[nH]c1Cl`, the KA was determined as 24.8 µM.
`NCCc1nc[nH]c1Br` registered a KA of 0.008 µM.
Still for that read-out and setting: for `NCCc1nc(Br)[nH]c1Br` the value was 0.096 µM; for `CC(C)(C)OC(=O)NCCc1nc[nH]c1I`, 36.7 µM; for `NCCc1nc[nH]c1I`, 0.001 µM.
In the case of `CC(C)(C)OC(=O)NCCc1nc(Br)[nH]c1Br`, the KA was 44.5 µM.
`CC(C)(C)OC(=O)NCCc1nc[nH]c1Br` yielded a KA of 28.5 µM.
`NCCc1nc[nH]c1Cl` had a KA of 0.032 µM.
